What was measured:
Hepatitis B virus [1] = assay: Antiviral activity against Hepatitis B virus infected in human HepG2(2.2.15) cells assessed as suppression of HBsAg secretion by ELISA; format: functional, organism-based
[2] = Cytotoxicity against human HepG2(2.2.15) cells by MTT assay; format: cell-based
Outline: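 HepG2 2.2.15 cells were exposed to compounds and viability was read by a modified MTT method. CC50 is the concentration giving 50% cytotoxicity. Values are means of at least two experiments.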

Hepatitis B virus [3] = assay: Antiviral activity against Hepatitis B virus infected in human HepG2(2.2.15) cells assessed as suppression of HbeAg secretion by ELISA; format: functional, organism-based
Hepatitis B virus [4] = assay: Selectivity ratio of CC50 for human HepG2(2.2.15) cells to IC50 for Hepatitis B virus infected in human HepG2(2.2.15) cells assessed as suppression of HBeAg secretion; format: cell-based; details: read-out: Ratio CC50/IC50
Outline: (§1)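 The selectivity index was calculated as CC50/IC50. CC50 is MTT cytotoxicity in HepG2 2.2.15 cells. No index was given where a value could not be obtained.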

Hepatitis B virus [5] = assay: Antiviral activity against Hepatitis B virus infected in human HepG2(2.2.15) cells assessed as inhibition of viral DNA replication by RT-PCR analysis; format: functional, organism-based
Hepatitis B virus [6] = assay: Selectivity ratio of CC50 for human HepG2(2.2.15) cells to IC50 for Hepatitis B virus infected in human HepG2(2.2.15) cells assessed as inhibition of viral replication; format: cell-based; details: read-out: Ratio CC50/IC50; outline: as §1
Hepatitis B virus [7] = assay: Selectivity ratio of CC50 for human HepG2(2.2.15) cells to IC50 for Hepatitis B virus infected in human HepG2.2.15 cells assessed as suppression of HBsAg secretion; format: cell-based; details: read-out: Ratio CC50/IC50; outline: as §1

| SMILES | IC50 (Hepatitis B virus [1]) [µM] | CC50 ([2]; HepG2(2.2.15) cells) [µM] | IC50 (Hepatitis B virus [3]) [µM] | selectivity ratio (Hepatitis B virus [4]) | IC50 (Hepatitis B virus [5]) [µM] | selectivity ratio (Hepatitis B virus [6]) | selectivity ratio (Hepatitis B virus [7]) | CC50 ([2]; hepg2 2.2.15) [µM] |
| --- | --- | --- | --- | --- | --- | --- | --- | --- |
| CC(=O)[C@]1(O)CC[C@@]2(O)[C@]1(C)[C@H](OC(=O)/C=C(\C)C(C)C)C[C@@H]1[C@@]3(C)CC[C@H](OC(=O)C(C#N)=C(C)C)CC3=CC[C@]12O | 136 | 452 | 221 | 2 | 30.6 | 14.8 | 3.3 | – |
| CC(=O)[C@]1(O)CC[C@@]2(O)[C@]1(C)[C@H](OC(=O)/C=C(\C)C(C)C)C[C@@H]1[C@@]3(C)CC[C@H](OC(=O)COc4ccccc4)CC3=CC[C@]12O | 76.7 | 319 | 96.1 | 3.3 | 41 | 7.8 | 4.2 | – |
| CC(=O)[C@]1(O)CC[C@@]2(O)[C@]1(C)[C@H](OC(=O)/C=C(\C)C(C)C)C[C@@H]1[C@@]3(C)CC[C@H](OC(=O)/C=C/n4ccnc4)CC3=CC[C@]12O | 18.7 | > 1460 | 13.2 | > 111 | 7.48 | > 195 | > 78 | – |
| CC(=O)[C@]1(O)CC[C@@]2(O)[C@]1(C)[C@H](OC(=O)/C=C(\C)C(C)C)C[C@@H]1[C@@]3(C)CC[C@H](OC(=O)c4cc5ccccc5[nH]4)CC3=CC[C@]12O | 21.7 | 36.7 | 33.7 | 1.1 | 3.63 | 10.1 | 1.7 | – |
| CC(=O)[C@]1(OC(=O)/C=C/c2ccc3c(c2)OCO3)CC[C@@]2(O)[C@]1(C)[C@H](OC(=O)/C=C(\C)C(C)C)C[C@@H]1[C@@]3(C)CC[C@H](OC(=O)/C=C/c4ccc5c(c4)OCO5)CC3=CC[C@]12O | 575 | > 1020 | 407 | > 2.5 | > 201 | – | > 1.8 | – |
| CC(=O)[C@]1(OC(=O)c2cccnc2)CC[C@@]2(O)[C@]1(C)[C@H](OC(=O)/C=C(\C)C(C)C)C[C@@H]1[C@@]3(C)CC[C@H](OC(=O)c4cccnc4)CC3=CC[C@]12O | 90 | 602 | 135 | > 2.4 | 24.7 | > 24.4 | > 6.7 | – |
| CC(=O)[C@]1(O)CC[C@@]2(O)[C@]1(C)[C@H](OC(=O)/C=C(\C)C(C)C)C[C@@H]1[C@@]3(C)CC[C@H](OC(=O)c4cccnc4)CC3=CC[C@]12OC(=O)c1cccnc1 | 199 | 350 | 204 | 1.7 | 97 | 3.6 | 1.8 | – |
| CC(=O)[C@]1(O)CC[C@@]2(O)[C@]1(C)[C@H](OC(=O)/C=C(\C)C(C)C)C[C@@H]1[C@@]3(C)CC[C@H](O)CC3=CC[C@]12O [CAUDATIN] | 143 | – | > 183 | < 1.3 | 40.6 | 6 | 1.7 | 245 |
| C[C@H](Cn1cnc2c(N)ncnc21)OCP(=O)(O)O [TENOFOVIR ANHYDROUS] | 1450 | > 1820 | 1240 | > 1.5 | 0.77 | > 2360 | > 1.3 | – |
